This is a sample that favours compounds with a hit; in the whole collection about 1.3% have one here.
HKDC1 inh – inhibitors of human hexokinase HKDC1 | Q2TB90 | recombinant HKDC1, G6PDH/diaphorase resazurin coupled fluorescence | inhibition, % at 20 µM | hit rate 0.16% among 340,000 | AID 493160;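 active = inhibition above about 35% when tested at 20 µM, limit read from the data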;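 also: plate controls were DMSO wells with enzyme for no effect and DMSO wells lacking enzyme for full effect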
Target sequence (Q2TB90 whole entry, looked up): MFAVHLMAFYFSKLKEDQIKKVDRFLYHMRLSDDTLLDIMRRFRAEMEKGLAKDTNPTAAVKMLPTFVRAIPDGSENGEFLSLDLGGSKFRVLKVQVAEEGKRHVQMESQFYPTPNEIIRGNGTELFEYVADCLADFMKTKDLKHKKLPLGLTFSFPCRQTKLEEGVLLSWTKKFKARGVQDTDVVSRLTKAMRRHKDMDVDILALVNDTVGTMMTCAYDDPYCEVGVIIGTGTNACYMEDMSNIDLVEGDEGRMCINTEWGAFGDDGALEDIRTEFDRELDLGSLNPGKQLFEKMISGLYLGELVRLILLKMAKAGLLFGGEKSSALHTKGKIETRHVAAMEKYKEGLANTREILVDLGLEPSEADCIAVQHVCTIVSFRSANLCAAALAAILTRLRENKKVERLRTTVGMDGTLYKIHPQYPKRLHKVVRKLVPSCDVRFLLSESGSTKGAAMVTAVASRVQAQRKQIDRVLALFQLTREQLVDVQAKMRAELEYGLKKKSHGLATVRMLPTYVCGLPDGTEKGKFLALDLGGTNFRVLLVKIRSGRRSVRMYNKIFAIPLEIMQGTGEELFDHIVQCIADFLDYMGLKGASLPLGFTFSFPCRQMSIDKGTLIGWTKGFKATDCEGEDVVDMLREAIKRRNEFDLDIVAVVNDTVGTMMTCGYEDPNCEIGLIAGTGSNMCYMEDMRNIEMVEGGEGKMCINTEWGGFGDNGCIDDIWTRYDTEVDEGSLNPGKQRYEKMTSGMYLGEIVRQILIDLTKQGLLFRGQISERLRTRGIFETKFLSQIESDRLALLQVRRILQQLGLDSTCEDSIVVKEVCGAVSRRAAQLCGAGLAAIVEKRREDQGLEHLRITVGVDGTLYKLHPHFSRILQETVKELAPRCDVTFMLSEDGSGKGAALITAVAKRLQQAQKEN
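Test system: Recombinant HKDC1 (HK5) hexokinase enzyme, produced in-house | Input: HKDC1 at 5 µg/mL | Buffer or medium: Tris pH 8.0 buffer with MgCl2, Tween-20, BSA, BME | Schedule: 90 min reaction incubation at room temperature, dark | Technique: Resazurin-to-resorufin fluorescence via G6PDH and diaphorase coupling, 525/613 nm | Controls: DMSO wells with and without enzyme mix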
PfGluPho inh – PfG6PD (Plasmodium falciparum) enzyme inhibition | hit rate 0.78% among 350,000 | PfGluPho enzyme, NADPH resazurin-diaphorase fluorescence | AID 504690 | inhibition, % at 20 µM;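 active = inhibition reaching at least a set limit at 20 µM in the primary screen, cut at about 59% in these data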;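 also: 0% = DMSO wells with substrate and 100% = DMSO wells lacking glucose-6-phosphate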
G6PDH CS – L. mesenteroides G6PDH inhibition counter-screen; Purified L. mesenteroides G6PDH, diaphorase/resazurin coupled fluorescence, 45 min; hit rate 0.12% among 200,000; inhibition, % at 5 µM; in the data active = inhibition above about 50%
Diaphorase inh – inhibits diaphorase or chemically oxidizes, flagging diaphorase assay artifacts | diaphorase resazurin-to-resorufin fluorescence, NADH, 16 min; bacterial (C. kluyveri) enzyme, not human | inhibition, % at 20 µM | hit rate 0.69% among 190,000;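 active = primary screen inhibition at 20 µM above a set limit, cut at about 50% in these data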;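 also: plate controls were DMSO with full reaction for no effect and wells lacking NADH for full effect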
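material = Clostridium kluyveri diaphorase enzyme | amount = 0.14 U/mL diaphorase, enzyme working solution | schedule = incubation 16 min, room temperature | detection = fluorescence of resorufin formed from resazurin, Ex 544/Em 590 nm | benchmarks = positive control minus NADH, DMSO neutral control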
HKDC1 act conf – HKDC1 (human) activation, single-dose confirmed | hit rate 14% among 740 | inhibition, % at 20 µM | shares compounds with HKDC1 inh | recombinant HKDC1, G6PDH/diaphorase resazurin fluorescence; stronger effect = lower value;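 active = inhibition at or below a set negative limit, negative inhibition meaning the enzyme was activated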
PfGluPho conf – PfG6PD inhibition, single-dose confirmed | shares compounds with PfGluPho inh | recombinant PfGluPho, NADPH-diaphorase-resazurin fluorescence | inhibition, % at 20 µM | hit rate 34% among 2,400 | AID 504753;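 active = inhibition of at least 50% at 20 µM in any single replicate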;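 also: 0% = DMSO with substrate and 100% = DMSO lacking glucose-6-phosphate substrate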
Diaphorase 10uM – counter-screen for P. falciparum G6PD inhibitors: diaphorase inhibitors, oxidizers. shares compounds with PfGluPho inh. diaphorase-coupled resazurin reduction, fluorescence, NADPH 10 uM. inhibition, % at 20 µM. hit rate 39% among 820. AID 504862;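 active = average inhibition reaching 50% or more with the compound at 20 µM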;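 also: resorufin red fluorescence formed as diaphorase reduces resazurin using NADPH; 0% = DMSO with enzyme and 100% = DMSO without enzyme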
Diaphorase 30uM – diaphorase inhibition or oxidation at 30 uM NADPH. shares compounds with PfGluPho inh. Diaphorase/resazurin coupled assay, resorufin fluorescence. inhibition, % at 20 µM. hit rate 29% among 820;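 active = inhibition averaging 50% or more, tested at 20 µM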;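 also: 0% = DMSO with enzyme and 100% = DMSO wells lacking diaphorase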
The depositor's hits bear a star; nt = no result shown.

SMILES	HKDC1 inh	PfGluPho inh	G6PDH CS	Diaphorase inh	PfGluPho conf	Diaphorase 10uM	Diaphorase 30uM	others
O=C1C(Cl)=C(NC(=O)c2ccccc2)C(=O)C(Cl)=C1NC(=O)c1ccccc1	43*	114*	nt	nt	110*	86*	61*	HKDC1 act conf=41
CCOc1ccc(S(=O)(=O)Nc2cc(SCC(=O)O)c(O)c3ccccc23)cc1	60*	104*	nt	nt	97*	46	32	HKDC1 act conf=31
CCCc1cc(=O)[nH]c(SCC(=O)Nc2sc3c(c2C(N)=O)CCCC3)n1	1	1	nt	nt	nt	nt	nt
CCOC(=O)c1sc2nc(-c3ccco3)c3c(c2c1N)CC(C)(C)OC3	8	64*	5	13	10	nt	nt
CCC(=O)N1c2ccc(S(=O)(=O)N3CCN(c4cc(C)ccc4C)CC3)cc2CC1C (configuration not stated)	1	8	nt	nt	nt	nt	nt
CC(=O)Nc1ccc(NS(=O)(=O)c2cccc3nonc23)cc1	-3	-14	nt	nt	nt	nt	nt
Cc1cc(C)c(NS(=O)(=O)c2cccc3cccnc23)c(C)c1	-5	46	2	10	22	nt	nt
COc1cc(N(C)C)ccc1C=c1c2ccccc2n2c1cc(-c1ccccc1)[n+]2C	41*	83*	nt	nt	76*	14	11	HKDC1 act conf=37
Oc1ccc(Br)cc1CNc1cccc2cccnc12	40*	72*	nt	nt	15	nt	nt	HKDC1 act conf=6
COCCN1C=C2C(=O)C(C)(OC(=O)CCC(=O)OC)C(=O)C(Br)=C2C=C1c1ccc(OC)cc1 (configuration not stated)	38*	94*	nt	nt	44	nt	nt	HKDC1 act conf=-4
CCOC(=O)N1CCC(Nc2ncnc3c2cnn3-c2ccccc2)CC1	-3	4	16	14	nt	nt	nt
O=C(NC1=C(NC2CCS(=O)(=O)C2)C(=O)c2ccccc2C1=O)c1ccccc1 (configuration not stated)	53*	104*	51*	72*	95*	98*	90*	HKDC1 act conf=69
Cc1onc(-c2ccccc2Cl)c1C(=O)N/N=C(\N)COc1ccc(Cl)cc1	-39	-37	0	10	nt	nt	nt	HKDC1 act conf=-32
C[N+](C)(C)CCC(=O)N1C/C(=C/c2ccccc2)C(=O)/C(=C\c2ccccc2)C1	15	38	nt	nt	nt	nt	nt
O=C(Nc1ccc(N2CCOCC2)cc1N1CCOCC1)c1ccc(Cl)cc1	0	15	nt	nt	nt	nt	nt
CCOc1ccc2c(ccc(/C=C/c3cc(C)c4cccnc4c3O)[n+]2C)c1	46*	92*	nt	nt	40	nt	nt	HKDC1 act conf=8
CCOc1ccc(Cl)cc1/C=N/NC(=O)CNC(=O)c1ccccc1	-5	118*	-3	8	92*	93*	85*
CN(C)S(=O)(=O)c1cccc(-n2sc3ccccc3c2=O)c1	4	115*	8	23	111*	-25	-24
CCc1ccc(C(=O)NNC(=O)c2cccc(S(=O)(=O)N3CCN(C)CC3)c2)cc1	-1	-9	nt	nt	nt	nt	nt
CC(C)(C)OC(=O)N1CCC(NC(=O)c2ncn(Cc3ccccc3)c2C(=O)NC2CCN(C(=O)OC(C)(C)C)CC2)CC1	-1	24	nt	nt	nt	nt	nt
Cc1c(C(=O)Nc2nc(-c3ccccn3)cs2)oc2ccccc12	-6	62*	nt	nt	25	nt	nt
COc1ccc(Oc2cc(C)nc(Cl)n2)nn1	-78	-4	-8	-15	nt	nt	nt	HKDC1 act conf=-15
Cc1c(CCC(=O)NCCCN2CCCC2=O)c(=O)oc2c(C)c(O)ccc12	-5	15	nt	nt	nt	nt	nt
Cn1cnc([N+](=O)[O-])c1Sc1ccc(Br)cc1	-58	-7	-3	6	nt	nt	nt	HKDC1 act conf=-7
O=C1C=C(N(CCO)Cc2ccccc2)c2ccccc2C1=O	35*	71*	54*	21	46	nt	nt	HKDC1 act conf=29
SMILES	HKDC1 inh	PfGluPho inh	G6PDH CS	Diaphorase inh	PfGluPho conf	Diaphorase 10uM	Diaphorase 30uM	others
Cc1ccc(S(=O)(=O)/N=C2/C=C(Sc3ncn[nH]3)C(=O)c3ccccc32)cc1	69*	120*	40	36	103*	89*	93*	HKDC1 act conf=63
CN(C)C(=O)/C(C#N)=C\c1cc(Br)c(Sc2ccc(Cl)cc2)o1	35*	107*	0	13	-8	nt	nt	HKDC1 act conf=14
Cc1ccc(C(=O)N2CCN3C(=O)c4ccccc4C23c2ccc(Cl)cc2)cc1 (configuration not stated)	7	-14	0	22	nt	nt	nt
CC(C(=O)Nc1cc([N+](=O)[O-])ccc1Cl)N1CCN(c2ccc(O)cc2)CC1 (configuration not stated)	7	60*	-11	23	29	nt	nt
Cc1cc2c(N)cccc2nn1	35*	100*	52*	44	4	nt	nt	HKDC1 act conf=4
COc1ccc2c(c1)-c1nc(NC(=O)c3ccco3)sc1CC2	27	41	1	19	nt	nt	nt
OCC1OC(Oc2cccc3ccccc23)C(O)C(O)C1O (configuration not stated)	-1	-1	nt	nt	nt	nt	nt
O=C(CSc1nnc(SCC(=O)c2ccco2)s1)c1ccco1	3	1	4	3	nt	nt	nt
CCOC(=O)C1CCN(C(=O)Nc2ccc3nc(-c4ccco4)c(-c4ccco4)nc3c2)CC1	43*	71*	1	52*	3	nt	nt	HKDC1 act conf=0
Cc1cccc(NC(=O)CNC(=O)CN2C(=O)NC3(CCCCC3C)C2=O)c1C (configuration not stated)	-7	-12	nt	nt	nt	nt	nt
CSC1=NC(=O)/C(=C\c2cccc3ccccc23)S1	33	2	-11	-2	nt	nt	nt	HKDC1 act conf=-11
COc1ccc(C2=CC3=C(Br)C(=O)C(C)(O)C(=O)C3=CO2)cc1 (configuration not stated)	34	22	nt	nt	nt	nt	nt	HKDC1 act conf=-5
CCOC(=O)c1sc2nc(N3CCOCC3)c3c(c2c1N)CCC3	4	9	3	9	nt	nt	nt
COc1ccc2nc(NC(=S)N(C)C)sc2c1	-10	70*	4	5	13	nt	nt
Cc1ccc(S(=O)(=O)/N=C2\C=C(Nc3cccc(C(=O)O)c3)C(=O)c3ccccc32)cc1	45*	67*	nt	nt	69*	89*	86*	HKDC1 act conf=80
CCN(CC)c1ccc(NC(=O)c2ccccc2Br)cc1S(=O)(=O)Nc1ccccc1OC	-43	86*	-2	24	64*	-21	-19	HKDC1 act conf=-28
CC(C)(C)N=C1NN=C(c2ccc(S(=O)(=O)N3CCCCC3)cc2)CS1	-67	19	nt	nt	nt	nt	nt	HKDC1 act conf=-32
S=C(NCCc1ccccc1)Nc1ccccn1	-9	16	2	17	nt	nt	nt
O=[N+]([O-])c1ccc(CN2CCOCCOCCN(Cc3ccc([N+](=O)[O-])cc3)CCOCC2)cc1	-2	62*	-8	9	-4	nt	nt
COc1ccc(-c2ccc3[nH]c4c(c3c2)CCN2C(=O)[C@@H]([C@H](C)O)[C@@H](N(C)C(=O)Nc3ccccc3)C[C@@H]42)cc1	nt	19	nt	nt	nt	nt	nt
O=C(C[C@H]1C[C@@H]2c3cc(NS(=O)(=O)c4ccccc4)ccc3O[C@@H]2[C@H](CO)O1)N1CCOCC1	nt	-1	nt	nt	nt	nt	nt

Screening results: PubChem, Sanford-Burnham Center for Chemical Genomics
